Calls of active or inactive are those of the source. The calls are words filed in the database; no cut-off is given here.
What was measured:
[1] = tested on: Amaranthus hypochondriacus; experiment: Phytotoxicity against Amaranthus hypochondriacus assessed as inhibition of radicle elongation by petri dish bioassay; format: functional, organism-based
Method in brief: (§1)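 Petri dish germination and radicle elongation bioassay on seedlings at 28 °C. Pure compounds tested at 10, 50, 100 and 200 µg mL-1, with 2,4-D as positive control. IC50 derived by Probit analysis from percent radicle growth or germination inhibition; ANOVA (p < 0.05).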

Echinochloa crus-galli = experiment: Phytotoxicity against Echinochloa crus-galli assessed as inhibition of radicle elongation by petri dish bioassay; format: functional, organism-based; method in brief: as §1
Calmodulin (Bos taurus) = Calmodulin (Bos taurus) (UniProt P62157); experiment: Binding affinity to bovine brain calmodulin assessed as modification of electrophoretic mobility at 0.033 ug/mL after 1.5 hrs by SDS-PAGE in presence of calcium chloride
Method in brief: (§2)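 Bovine brain and spinach calmodulin, 2 µg samples, pretreated 1.5 h at 30 °C with 1 mM CaCl2 and compound (0.033 µg/mL). Denaturing SDS-PAGE on 15% polyacrylamide gels in presence of Ca2+. Read-out is change in electrophoretic mobility relative to an untreated calmodulin lane.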

[2] = target: Calmodulin (Spinacia oleracea) (UniProt P04353); experiment: Binding affinity to spinach calmodulin assessed as modification of electrophoretic mobility at 0.033 ug/mL after 1.5 hrs by SDS-PAGE in presence of calcium chloride; method in brief: as §2
Lemna aequinoctialis [3] = experiment: Phytotoxicity against Lemna paucicostata assessed as growth inhibition at 12 uM after 3 days relative to control; format: functional; conditions: 72 h, read-out: GI
Method in brief: (§3)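 Lemna culture of 10 colonies, three fronds each, in 3 mL half-strength Hunter's medium containing compound for 3 days (72 h). Percent growth inhibition is versus culture-medium control, as means of three replicates ± standard deviation; significance by Student's unpaired t-test.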

Lemna aequinoctialis [4] = experiment: Phytotoxicity against Lemna paucicostata assessed as growth inhibition at 25 uM after 3 days relative to control; format: functional; conditions: 72 h, read-out: GI; method in brief: as §3
Lemna aequinoctialis [5] = experiment: Phytotoxicity against Lemna paucicostata assessed as growth inhibition at 50 uM after 3 days relative to control; format: functional; conditions: 72 h, read-out: GI; method in brief: as §3
Lemna aequinoctialis [6] = experiment: Phytotoxicity against Lemna paucicostata assessed as growth inhibition at 100 uM after 3 days relative to control; format: functional; conditions: 72 h, read-out: GI; method in brief: as §3
Lemna aequinoctialis [7] = experiment: Phytotoxicity against Lemna paucicostata assessed as chlorophyll reduction at 25 uM after 3 days by ultraviolet spectroscopy relative to control; format: functional; conditions: 72 h, read-out: GI
Method in brief: (§4)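 Duckweed (Lemna) culture: 10 colonies of three fronds each in 3 mL half-strength Hunter's medium with compound, run 3 days. Afterwards plants are removed from medium, blotted and extracted overnight in the dark with 5 mL DMSO. Chlorophyll is expressed on fresh weight basis. Reduction is relative to culture-medium control, as means of three replicates ± standard deviation, with Student's unpaired t-test.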

Lemna aequinoctialis [8] = experiment: Phytotoxicity against Lemna paucicostata assessed as chlorophyll reduction at 50 uM after 3 days by ultraviolet spectroscopy relative to control; format: functional; conditions: 72 h, read-out: GI; method in brief: as §4
Lemna aequinoctialis [9] = experiment: Phytotoxicity against Lemna paucicostata assessed as chlorophyll reduction at 100 uM after 3 days by ultraviolet spectroscopy relative to control; format: functional; conditions: 72 h, read-out: GI; method in brief: as §4
Lemna aequinoctialis [10] = experiment: Phytotoxicity against Lemna paucicostata assessed as chlorophyll reduction at 12 uM after 3 days by ultraviolet spectroscopy relative to control; format: functional; conditions: 72 h; method in brief: as §4
Lemna aequinoctialis [11] = experiment: Phytotoxicity against Lemna paucicostata assessed as chlorophyll reduction at 200 uM after 3 days by ultraviolet spectroscopy relative to control; format: functional; conditions: 72 h, read-out: GI; method in brief: as §4
Lemna aequinoctialis [12] = experiment: Phytotoxicity against Lemna paucicostata assessed as growth inhibition at 200 uM after 3 days relative to control; format: functional; conditions: 72 h, read-out: GI; method in brief: as §3

| SMILES | Activity (Calmodulin (Bos taurus)) | Activity [2] | IC50 [1] | IC50 (Echinochloa crus-galli) | Activity [1] | Activity (Echinochloa crus-galli) | inhibition of growth at 12 µM (Lemna aequinoctialis [3]) | inhibition of growth at 25 µM (Lemna aequinoctialis [4]) | inhibition of growth at 50 µM (Lemna aequinoctialis [5]) | inhibition of growth at 100 µM (Lemna aequinoctialis [6]) | inhibition of growth at 25 µM (Lemna aequinoctialis [7]) | inhibition of growth at 50 µM (Lemna aequinoctialis [8]) | inhibition of growth at 100 µM (Lemna aequinoctialis [9]) | chlorophyll reduction at 12 µM (Lemna aequinoctialis [10]) | inhibition of growth at 200 µM (Lemna aequinoctialis [11]) | inhibition of growth at 200 µM (Lemna aequinoctialis [12]) |
| --- | --- | --- | --- | --- | --- | --- | --- | --- | --- | --- | --- | --- | --- | --- | --- | --- |
| CCC(=O)O[C@@H]1c2c(ccc3ccc(=O)oc23)OC(C)(C)[C@@H]1OC(C)=O | Active | Active | 396 µM | 439 µM | – | – | – | – | – | – | – | – | – | – | – | – |
| C/C=C(/C)C(=O)O[C@@H]1Cc2c(cc3oc(C)cc(=O)c3c2OC)OC1(C)C | Active | Active | 143 µM | 26.4 µM | – | – | – | – | – | – | – | – | – | – | – | – |
| CC(C)C(=O)O[C@@H]1c2c(ccc3ccc(=O)oc23)OC(C)(C)[C@@H]1O | Active | Active | 189 µM | 595 µM | – | – | – | – | – | – | – | – | – | – | – | – |
| CC1(C)Oc2ccc3ccc(=O)oc3c2[C@@H](O)[C@H]1O | – | – | 361 µM | 439 µM | – | – | – | – | – | – | – | – | – | – | – | – |
| CO[C@H]1c2c(ccc3ccc(=O)oc23)OC(C)(C)[C@@H]1O | Active | Active | 108 µM | 808 µM | Dose-dependent effect | Dose-dependent effect | – | – | – | – | – | – | – | – | – | – |

More lines, main results first:

| Activity (Calmodulin (Bos taurus)) | Activity [2] | SMILES | IC50 [1] | IC50 (Echinochloa crus-galli) | Activity [1] | Activity (Echinochloa crus-galli) | inhibition of growth at 12 µM (Lemna aequinoctialis [3]) | inhibition of growth at 25 µM (Lemna aequinoctialis [4]) | inhibition of growth at 50 µM (Lemna aequinoctialis [5]) | inhibition of growth at 100 µM (Lemna aequinoctialis [6]) | inhibition of growth at 25 µM (Lemna aequinoctialis [7]) | inhibition of growth at 50 µM (Lemna aequinoctialis [8]) | inhibition of growth at 100 µM (Lemna aequinoctialis [9]) | chlorophyll reduction at 12 µM (Lemna aequinoctialis [10]) | inhibition of growth at 200 µM (Lemna aequinoctialis [11]) | inhibition of growth at 200 µM (Lemna aequinoctialis [12]) |
| --- | --- | --- | --- | --- | --- | --- | --- | --- | --- | --- | --- | --- | --- | --- | --- | --- |
| Active | Active | COc1c2c(cc3oc(C)cc(=O)c13)OC(C)(C)[C@H](OC(=O)C(C)C)C2 | 74.1 µM | 14.8 µM | – | – | – | – | – | – | – | – | – | – | – | – |
| Active | Active | CO[C@@H]1c2c(ccc3ccc(=O)oc23)OC(C)(C)[C@@H]1O | 325 µM | 6.19 µM | Dose-dependent effect | Dose-dependent effect | – | – | – | – | – | – | – | – | – | – |
| Active | Active | CC(=O)O[C@@H]1[C@H](OC(=O)C(C)C)c2c(ccc3ccc(=O)oc23)OC1(C)C [SERAVSHANIN] | 402 µM | 162 µM | – | – | – | – | – | – | – | – | – | – | – | – |
| Active | Active | CC1(C)Oc2ccc3ccc(=O)oc3c2C[C@H]1O [(+)-LOMATIN] | 344 µM | 296 µM | Dose-dependent effect | Dose-dependent effect | – | – | – | – | – | – | – | – | – | – |
| Active | Active | C/C=C(/C)C(=O)O[C@@H]1[C@H](O)c2c(ccc3ccc(=O)oc23)OC1(C)C | 262 µM | 155 µM | – | – | – | – | – | – | – | – | – | – | – | – |
| Active | Active | C/C=C(/C)C(=O)O[C@@H]1Cc2c(ccc3ccc(=O)oc23)OC1(C)C [JATAMANSIN] | 260 µM | 863 µM | – | – | 15.3% | 37.5% | 47.6% | 100% | 4.37% | 12.8% | 40.3% | 5.94% | – | – |
| Active | Active | COc1c2c(cc3oc(C)cc(=O)c13)OC(C)(C)[C@H](O)C2 | 383 µM | 461 µM | Dose-dependent effect | Dose-dependent effect | – | – | – | – | – | – | – | – | – | – |
| Active | Active | CC(C)C(=O)O[C@@H]1Cc2c(ccc3ccc(=O)oc23)OC1(C)C | 237 µM | 169 µM | – | – | – | 19.6% | 23.5% | 58.8% | 20% | 54.3% | 84.9% | – | 87.4% | 100% |
